Results as given in ChEMBL document CHEMBL4011653, “Design, Synthesis, and Evaluation of Novel Prodrugs of Transition State Inhibitors of Norovirus 3CL Protease” (J Med Chem, 2017).
pEC50, pIC50: −log10 of the molar value.

Columns and labels:
[1] = Metabolic stability of mouse liver microsomes assessed as amount of parent compound remaining at 25 to 100 uM after 1 hr in the presence of NADPH by LC-MS method; assay type: ADME, microsome; conditions: read-out: Stability
How it was run: (§1)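 Compound at 25 or 100 μM was incubated with mouse or human liver microsomes plus NADPH for 1 h at 37 °C. The remaining aldehyde form was quantified by LC/MS.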

[2] = Selectivity index, ratio of CC50 for human HeLa cells to EC50 for norovirus
[3] = Inhibition of Norovirus 3CL protease using Edans-DFHLQ/GP-Dabcyl as substrate after 30 mins by FRET assay
How it was run: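 Norovirus 3CL protease was preincubated with serial compound dilutions up to 100 μM, or DMSO, for 30 min at 37 °C. Edans-DFHLQ/GP-Dabcyl substrate was then added. Buffer was 20 mM HEPES pH 8, 200 mM NaCl, 0.4 mM EDTA, 60% glycerol and 6 mM DTT. Fluorescence (ex 360/em 460 nm) was read for 1 h, minus the no-protease background. IC50 came from variable-slope curve fits.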

[4] = Protein binding in human serum at 25 to 100 uM after 4 hrs by LC-MS method; assay type: ADME, cell-free; conditions: read-out: PB (converted)
[5] = Metabolic stability of human liver microsomes assessed as amount of parent compound remaining at 25 to 100 uM after 1 hr in the presence of NADPH by LC-MS method; assay type: ADME, microsome; conditions: read-out: Stability; how it was run: as §1
HeLa = test: Cytotoxicity against human HeLa cells assessed as cell viability after 72 hrs by MTT assay; assay type: functional
Norovirus = test: Antiviral activity against Norovirus infected in human HG23 cells assessed as inhibition of viral replication after 48 hrs by quantitative RT-PCR method; assay type: functional, cell-based; conditions: HG23, 48 h
[6] = Protein binding in mouse serum at 25 to 100 uM after 4 hrs by LC-MS method; assay type: ADME, cell-free; conditions: read-out: PB (converted)
[7] = Metabolic stability in human serum assessed as amount of parent compound remaining at 25 to 100 uM at 37 degC after 1 hr by LC-MS analysis; assay type: ADME, cell-free; conditions: read-out: Stability
[8] = Metabolic stability in mouse serum assessed as amount of parent compound remaining at 25 to 100 uM at 37 degC after 1 hr by LC-MS analysis; assay type: ADME, cell-free; conditions: read-out: Stability
Serum = test: Prodrug activation in human serum assessed as 3-chlorobenzyl (S)-3-cyclohexyl-1-oxo-1-((S)-1-oxo-3-((S)-2-oxopyrrolidin-3-yl)propan-2-ylamino)propan-2-ylcarbamate formation by measuring parent compound half life at 25 to 100 uM by LC-MS method; assay type: ADME, cell-free
[9] = Prodrug activation in human HG23 cells assessed as 3-chlorobenzyl (S)-3-cyclohexyl-1-oxo-1-((S)-1-oxo-3-((S)-2-oxopyrrolidin-3-yl)propan-2-ylamino)propan-2-ylcarbamate formation by LC-MS method; assay type: ADME, cell-based

SMILES | pIC50 [3] | pEC50 (Norovirus) | also measured
CCCC(=O)OC([C@H](C[C@@H]1CCNC1=O)NC(=O)[C@H](CC(C)C)NC(=O)OCc1ccccc1)S(=O)(=O)O (some centres undefined) | 5.43 | 5.89 | 
CCCCCCCC(=O)OC([C@H](C[C@@H]1CCNC1=O)NC(=O)[C@H](CC1CCCCC1)NC(=O)OCc1cccc(Cl)c1)S(=O)(=O)O (some centres undefined) | 6.05 | 7.52 | 
CCCCCC(=O)OC([C@H](C[C@@H]1CCNC1=O)NC(=O)[C@H](CC(C)C)NC(=O)OCc1ccccc1)S(=O)(=O)O (some centres undefined) | 5.55 | 6.52 | 
COC(=O)C(C)NC(=O)OC([C@H](C[C@@H]1CCNC1=O)NC(=O)[C@H](CC(C)C)NC(=O)OCc1ccccc1)S(=O)(=O)O (some centres undefined) | 5.74 | 6.52 | 
CC(C)C[C@H](NC(=O)OCc1ccccc1)C(=O)N[C@@H](C[C@@H]1CCNC1=O)C(OC(=O)c1ccccc1)S(=O)(=O)O (some centres undefined) | 5.14 | 6.10 | 
CC(=O)OC([C@H](C[C@@H]1CCNC1=O)NC(=O)[C@H](CC1CCCCC1)NC(=O)OCc1ccccc1)S(=O)(=O)O (some centres undefined) | 5.12 | 6.70 | 
CCC(=O)OC([C@H](C[C@@H]1CCNC1=O)NC(=O)[C@H](CC(C)C)NC(=O)OCc1ccccc1)S(=O)(=O)O (some centres undefined) | 5.12 | 6.15 | 
COC(=O)C(NC(=O)OC([C@H](C[C@@H]1CCNC1=O)NC(=O)[C@H](CC(C)C)NC(=O)OCc1ccccc1)S(=O)(=O)O)C(C)C (some centres undefined) | 5.60 | 6.40 | 
CC(C)C[C@H](NC(=O)OCc1ccccc1)C(=O)N[C@@H](C[C@@H]1CCNC1=O)C(OC(=O)C(C)C)S(=O)(=O)O (some centres undefined) | 5.46 | 6.52 | 
COC(=O)C(C)NC(=O)OC([C@H](C[C@@H]1CCNC1=O)NC(=O)[C@H](CC1CCCCC1)NC(=O)OCc1ccccc1)S(=O)(=O)O (some centres undefined) | 4.99 | 6.70 | 
CCCCC(=O)OC([C@H](C[C@@H]1CCNC1=O)NC(=O)[C@H](CC(C)C)NC(=O)OCc1ccccc1)S(=O)(=O)O (some centres undefined) | 5.46 | 5.85 | 
COC(=O)CNC(=O)OC([C@H](C[C@@H]1CCNC1=O)NC(=O)[C@H](CC(C)C)NC(=O)OCc1ccccc1)S(=O)(=O)O (some centres undefined) | 5.51 | 6.40 | 
CCCCCCCC(=O)OC([C@H](C[C@@H]1CCNC1=O)NC(=O)[C@H](CC(C)C)NC(=O)OCc1ccccc1)S(=O)(=O)O (some centres undefined) | 5.52 | 6.30 | 
CC(=O)OC([C@H](C[C@@H]1CCNC1=O)NC(=O)[C@H](CC(C)C)NC(=O)OCc1ccccc1)S(=O)(=O)O (some centres undefined) | 4.98 | 6.22 | 
COc1ccc(CCN(C)CCCC(C#N)(c2ccc(OC)c(OC)c2)C(C)C)cc1OC (centres undefined) |  |  | remaining at 1 h, up to 100 µM [1]: 30%; remaining at 1 h, up to 100 µM [5]: 41%
CC(=O)CC(c1ccccc1)c1c(O)c2ccccc2oc1=O (centres undefined) [WARFARIN] |  |  | remaining at 1 h, up to 100 µM [1]: 99.6%; fraction unbound at 4 h, up to 100 µM [4]: 0.01; remaining at 1 h, up to 100 µM [5]: 95%; fraction unbound at 4 h, up to 100 µM [6]: 0.04

Further compounds by rising pIC50 [3], results first:

pIC50 [3] | pEC50 (Norovirus) | SMILES | also measured
6.10 | 6.52 | CC(C)C[C@H](NC(=O)OCc1ccccc1)C(=O)N[C@@H](C[C@@H]1CCNC1=O)C(O)S(=O)(=O)O (some centres undefined) | remaining at 1 h, up to 100 µM [1]: 82%; remaining at 1 h, up to 100 µM [7]: 2%; selectivity ratio [2]: > 667; fraction unbound at 4 h, up to 100 µM [4]: 0.35; remaining at 1 h, up to 100 µM [5]: 92%; CC50 (HeLa): > 200000 nM; fraction unbound at 4 h, up to 100 µM [6]: 0.29; remaining at 1 h, up to 100 µM [8]: 18%
6.10 | 7.60 | COC(=O)C(C)NC(=O)OC([C@H](C[C@@H]1CCNC1=O)NC(=O)[C@H](CC1CCCCC1)NC(=O)OCc1cccc(Cl)c1)S(=O)(=O)O (some centres undefined) | 
6.10 | 7.60 | CCCCCCOC(=O)OC([C@H](C[C@@H]1CCNC1=O)NC(=O)[C@H](CC1CCCCC1)NC(=O)OCc1cccc(Cl)c1)S(=O)(=O)O (some centres undefined) | 
6.30 | 7.40 | COC(=O)C(NC(=O)OC([C@H](C[C@@H]1CCNC1=O)NC(=O)[C@H](CC1CCCCC1)NC(=O)OCc1cccc(Cl)c1)S(=O)(=O)O)C(C)C (some centres undefined) | 
6.40 | 7.70 | O=C(N[C@@H](CC1CCCCC1)C(=O)N[C@@H](C[C@@H]1CCNC1=O)C(OC(=O)C1CCCCC1)S(=O)(=O)O)OCc1cccc(Cl)c1 (some centres undefined) | 
6.52 | 7.52 | CC(C)C(=O)OC([C@H](C[C@@H]1CCNC1=O)NC(=O)[C@H](CC1CCCCC1)NC(=O)OCc1cccc(Cl)c1)S(=O)(=O)O (some centres undefined) | 
7.00 | 7.70 | O=C[C@H](C[C@@H]1CCNC1=O)NC(=O)[C@H](CC1CCCCC1)NC(=O)OCc1cccc(Cl)c1 | remaining at 1 h, up to 100 µM [1]: 40%; selectivity ratio [2]: 2800; fraction unbound at 4 h, up to 100 µM [4]: 0.02; remaining at 1 h, up to 100 µM [5]: 63%; CC50 (HeLa): 56100 nM; fraction unbound at 4 h, up to 100 µM [6]: 0.02
7.00 | 7.70 | O=C(N[C@@H](CC1CCCCC1)C(=O)N[C@@H](C[C@@H]1CCNC1=O)C(O)S(=O)(=O)O)OCc1cccc(Cl)c1 (some centres undefined) | remaining at 1 h, up to 100 µM [1]: 35%; remaining at 1 h, up to 100 µM [7]: 0%; selectivity ratio [2]: 2480; fraction unbound at 4 h, up to 100 µM [4]: 0.04; remaining at 1 h, up to 100 µM [5]: 54%; CC50 (HeLa): 49600 nM; fraction unbound at 4 h, up to 100 µM [6]: 0.03; remaining at 1 h, up to 100 µM [8]: 0%
7.00 | 7.60 | CCC(=O)OC([C@H](C[C@@H]1CCNC1=O)NC(=O)[C@H](CC1CCCCC1)NC(=O)OCc1cccc(Cl)c1)S(=O)(=O)[O-].[Na+] (some centres undefined) | remaining at 1 h, up to 100 µM [1]: 17%; remaining at 1 h, up to 100 µM [7]: 52%; selectivity ratio [2]: 4480; remaining at 1 h, up to 100 µM [5]: 11%; CC50 (HeLa): 112000 nM; remaining at 1 h, up to 100 µM [8]: 0%; t1/2 (Serum): 25 min
7.00 | 7.82 | CCCCCC(=O)OC([C@H](C[C@@H]1CCNC1=O)NC(=O)[C@H](CC1CCCCC1)NC(=O)OCc1cccc(Cl)c1)S(=O)(=O)O (some centres undefined) | remaining at 1 h, up to 100 µM [1]: 38%; remaining at 1 h, up to 100 µM [7]: 103%; selectivity ratio [2]: 5470; remaining at 1 h, up to 100 µM [5]: 76%; CC50 (HeLa): 82000 nM; remaining at 1 h, up to 100 µM [8]: 60%
7.10 | 7.52 | CC(=O)OC([C@H](C[C@@H]1CCNC1=O)NC(=O)[C@H](CC1CCCCC1)NC(=O)OCc1cccc(Cl)c1)S(=O)(=O)[O-].[Na+] (some centres undefined) | remaining at 1 h, up to 100 µM [1]: 14%; remaining at 1 h, up to 100 µM [7]: 56%; selectivity ratio [2]: > 6670; Drug metabolism [9]: Metabolite_Detected; remaining at 1 h, up to 100 µM [5]: 17%; CC50 (HeLa): > 200000 nM; remaining at 1 h, up to 100 µM [8]: 0%; t1/2 (Serum): 25 min
